The source of these data is ChEMBL document CHEMBL1154729, “Discovery of novel antitubercular 2,10-dihydro-4aH-chromeno[3,2-c]pyridin-3-yl derivatives” (Eur J Med Chem, 2010).

By MIC is commonly meant the lowest concentration found to suppress growth.

SMILES strings stand for the structures. Converted amounts (≈) assume the structure as drawn.

Tested on in one assay: not listed separately
Nature of the assay: Selectivity index, ratio of IC50 for african green monkey Vero cells to MIC for multidrug-resistant Mycobacterium tuberculosis. It is filed as functional.
Take `CCc1ccc(C(=O)NCC2=C[C@@H]3Oc4ccccc4C(=O)C3=CN2c2ncccc2C)cc1`: the “Selectivity Index” value was determined as 1977.

The test system of the next assay is Mycobacterium tuberculosis. Description: Antimycobacterial activity against multidrug-resistant Mycobacterium tuberculosis by agar dilution method. It is filed as functional. The method in brief:
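Agar dilution MIC on Middlebrook 7H11 agar supplemented with OADC, following NCCLS-like procedure; determined in duplicate.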
For orientation: In agar dilution the substance is mixed into plates at graded concentrations.
The compound `Cc1ccc2ccc(C(=O)NCC3=C[C@@H]4Oc5ccccc5C(=O)C4=CN3c3ncccc3C)cc2c1` came in with a minimum inhibitory concentration (MIC) of 0.13 µM (≈ 0.0634 µg/mL).

For `Cc1cccnc1N1C=C2C(=O)c3ccccc3O[C@H]2C=C1CNC(=O)c1cccc(Cl)c1`, it took 1.7 µM (≈ 0.778 µg/mL) to inhibit growth (MIC).

In the case of `Cc1cccnc1N1C=C2C(=O)c3ccccc3O[C@H]2C=C1CNC(=O)c1ccc(Cl)cc1`, it took 3.4 µM (≈ 1.56 µg/mL) to inhibit growth (MIC).

`O=C(NCC1=C[C@@H]2Oc3ccccc3C(=O)C2=CN1c1ncc(Br)cc1Br)c1ccc(Cl)cc1` registered an MIC of 2.95 µM (≈ 1.77 µg/mL).

As to `Cc1ccc(C(=O)NCC2=C[C@@H]3Oc4ccccc4C(=O)C3=CN2c2ncccc2C)cc1`, it took 1.78 µM (≈ 0.779 µg/mL) to inhibit growth (MIC).

Regarding `O=C(NCC1=C[C@@H]2Oc3ccccc3C(=O)C2=CN1c1ncc(Br)cc1Br)c1ccc2ccccc2c1`, inhibition of growth (MIC) required 5.04 µM (≈ 3.11 µg/mL).

As to `Cc1ccc2ccc(C(=O)NCC3=C[C@@H]4Oc5ccccc5C(=O)C4=CN3c3ncc(Br)cc3Br)cc2c1`, the lowest concentration to inhibit growth (MIC) was 0.61 µM (≈ 0.385 µg/mL).

With `CCc1ccc(C(=O)NCC2=C[C@@H]3Oc4ccccc4C(=O)C3=CN2c2ncccc2C)cc1`, the minimal inhibitory concentration (MIC) is 0.07 µM (≈ 0.0316 µg/mL).

In the case of `CCc1ccc(C(=O)NCC2=C[C@@H]3Oc4ccccc4C(=O)C3=CN2c2ncc(Br)cc2Br)cc1`, the MIC worked out at 1.3 µM (≈ 0.774 µg/mL).

With `O=C(NCC1=C[C@@H]2Oc3ccccc3C(=O)C2=CN1c1ncc(Br)cc1Br)c1cccc(Cl)c1`, the minimum inhibitory concentration (MIC) amounted to 2.6 µM (≈ 1.56 µg/mL).

Compound `Cc1cccnc1N1C=C2C(=O)c3ccccc3O[C@H]2C=C1CNC(=O)c1ccc2ccccc2c1` gave an MIC of 0.42 µM (≈ 0.199 µg/mL).

Take `O=C(NCC1=C[C@@H]2Oc3ccccc3C(=O)C2=CN1c1ncc(Br)cc1Br)c1ccc(Cl)c(Cl)c1`: inhibition of growth (MIC) required 4.91 µM (≈ 3.12 µg/mL).

The compound `COc1ccc(C(=O)NCC2=C[C@@H]3Oc4ccccc4C(=O)C3=CN2c2ncccc2C)cc1` returned a minimum inhibitory concentration (MIC) of 3.44 µM (≈ 1.56 µg/mL).

`Cc1cccnc1N1C=C2C(=O)c3ccccc3O[C@H]2C=C1CNC(=O)c1ccc(F)cc1` displayed an MIC of 7.09 µM (≈ 3.13 µg/mL).

Compound `Cc1cccnc1N1C=C2C(=O)c3ccccc3O[C@H]2C=C1CNC(=O)c1ccccc1` displayed a minimal inhibitory concentration (MIC) of 3.68 µM (≈ 1.56 µg/mL).

For `CC[C@@H](CO)NCCN[C@@H](CC)CO` [ETHAMBUTOL], 122 µM (≈ 25 µg/mL) was the least that counted as inhibitory (MIC).

For `NNC(=O)c1ccncc1` [ISONIAZID], inhibition of growth (MIC) required 45.6 µM (≈ 6.25 µg/mL).

On to `CO[C@H]1/C=C/O[C@@]2(C)Oc3c(C)c(O)c4c(O)c(c(/C=N/N5CCN(C)CC5)c(O)c4c3C2=O)NC(=O)/C(C)=C\C=C\[C@H](C)[C@H](O)[C@@H](C)[C@@H](O)[C@@H](C)[C@H](OC(C)=O)[C@@H]1C` [RIFAMPIN], for which the MIC is 3.79 µM (≈ 3.12 µg/mL).
